The subject of assay [1] is Staphylococcus aureus. As to the kind of experiment: Antibacterial activity against methicillin-resistant Staphylococcus aureus. It counts as functional. Summed up:
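Broth microdilution by two-fold serial dilution in 96-well plates following NCCLS. MRSA strain N315. Inoculum adjusted with sterile saline to 1 × 10⁵ CFU. Compounds were made up as DMSO stocks, then diluted in Mueller-Hinton broth. A DMSO plus inoculum well, without drug, was the growth control. Growth was read visually and spectrophotometrically, in triplicate. MIC is the lowest concentration giving complete inhibition of growth.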

The test system of another assay is Klebsiella pneumoniae. As to the kind of experiment: Antibacterial activity against Klebsiella pneumoniae. It counts as functional.
The subject of the next assay is Candida. As to the kind of experiment: Antifungal activity against Candida mycoderma after 24 hrs by two-fold serial dilution method. It counts as functional. A digest of the protocol: (§1)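 Spore suspension in sterile distilled water from one-day-old cultures on Sabouraud agar, final 1–5 × 10³ spore mL⁻¹. Compound stocks diluted in sterile RPMI 1640 as two-fold serial dilutions in microdilution plates. MIC is the lowest concentration completely inhibiting growth. Growth monitored visually and spectrophotometrically, in triplicate.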

Another assay has as its system Candida albicans. As to the kind of experiment: Antifungal activity against Candida albicans ATCC 76615 after 24 hrs by two-fold serial dilution method. It counts as functional. Conditions: ATCC 76615, 24 h. Summed up: as §1
Another assay has as its system Salmonella typhi. In words: Antibacterial activity against Bacillus typhi after 24 hrs by two-fold serial dilution method. It counts as functional, Salmonella enterica subsp. enterica serovar Typhi. Conditions: Salmonella enterica. A digest of the protocol:
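Two-fold serial dilution in 96-well plates following NCCLS; compounds dissolved in DMSO as stocks, then diluted in Mueller-Hinton broth; bacterial suspension adjusted with sterile saline to 1 × 10⁵ CFU; MIC taken as lowest concentration completely inhibiting growth, monitored visually and spectrophotometrically; DMSO-plus-inoculum well as solvent control; triplicate.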

The test system of the next assay is Pseudomonas aeruginosa. As to the kind of experiment: Antibacterial activity against Pseudomonas aeruginosa ATCC 27853 after 24 hrs by two-fold serial dilution method. It counts as functional. Conditions: ATCC 27853, 24 h. Summed up:
(§2)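 MIC taken as the lowest concentration giving complete growth inhibition, by standard two-fold serial dilution in 96-well plates following NCCLS. Stocks in DMSO, diluted in Mueller–Hinton broth. Inoculum adjusted with sterile saline to 1 × 10⁵ CFU. DMSO with inoculum and no drug served as solvent control. Growth read visually and spectrophotometrically, in triplicate.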

The next assay has as its system Escherichia coli. As to the kind of experiment: Antibacterial activity against Escherichia coli JM109 after 24 hrs by two-fold serial dilution method. It counts as functional. As to conditions: JM109, 24 h.
In a further assay the test system is Bacillus. As to the kind of experiment: Antibacterial activity against Bacillus proteus ATCC 13315 after 24 hrs by two-fold serial dilution method. It counts as functional. Conditions: ATCC 13315, 24 h. A digest of the protocol: as §2
In another assay the test system is Micrococcus luteus. As to the kind of experiment: Antibacterial activity against Micrococcus luteus ATCC 4698 after 24 hrs by two-fold serial dilution method. It counts as functional. As to conditions: ATCC 4698, 24 h. Summed up:
as §2

The next assay relates to Bacillus subtilis. As to the kind of experiment: Antibacterial activity against Bacillus subtilis ATCC 21216 after 24 hrs by two-fold serial dilution method. Conditions: ATCC 21216, 24 h. It counts as functional. A digest of the protocol:
as §2

The test system of assay [2] is Staphylococcus aureus. As to the kind of experiment: Antibacterial activity against methicillin-resistant Staphylococcus aureus N315 after 24 hrs by two-fold serial dilution method. It counts as functional. As to conditions: N315, 24 h.
Assay [3] relates to Staphylococcus aureus. As to the kind of experiment: Antibacterial activity against Staphylococcus aureus ATCC 6538 after 24 hrs by two-fold serial dilution method. It counts as functional. As to conditions: ATCC 6538, 24 h.
A further assay relates to Aspergillus flavus. In words: Antifungal activity against Aspergillus flavus after 24 hrs by two-fold serial dilution method. It counts as functional. A digest of the protocol:
as §1

The test system of the next assay is Cyberlindnera jadinii. As to the kind of experiment: Antifungal activity against Candida utilis after 24 hrs by two-fold serial dilution method. It counts as functional. Conditions: Williopsis jadinii. A digest of the protocol:
as §1

In another assay the test system is Saccharomyces cerevisiae. In words: Antifungal activity against Saccharomyces cerevisiae after 24 hrs by two-fold serial dilution method. It counts as functional. Summed up:
as §1

Drawing on ChEMBL document CHEMBL2390927, “Design, synthesis and antimicrobial evaluation of novel benzimidazole type of Fluconazole analogues and their synergistic effects with Chloromycin, Norfloxacin and Fluconazole” (2013), this text covers MIC for three compounds.

≈ marks a conversion by molar mass, not a printed value.

What is called MIC is the lowest concentration that inhibits growth of the organism. Read a low MIC as greater potency. In turn, `CCCCCCCCCCn1c(CNNC(=O)c2sc(C(=O)NNCc3nc4ccccc4n3CCCCCCCCCC)c(C)c2C)nc2ccccc21` had an MIC in the assay on Staphylococcus aureus [1] of 2 mg/L (≈ 2.6 µM).
Regarding `CCCC[C@H](CC(=O)NO)C(=O)N[C@@H](c1nc2ccccc2[nH]1)C(C)C`, the minimum inhibitory concentration (MIC) with Klebsiella pneumoniae was found to be 0.5 mg/L (≈ 1.39 µM).
Consider `Fc1ccccc1NCc1nc2ccccc2[nH]1`, for which the MIC was found to be 32 mg/L (≈ 133 µM) in the assay with Candida; 32 mg/L (≈ 133 µM) against Candida albicans; 64 mg/L (≈ 265 µM) with Salmonella typhi; 128 mg/L (≈ 531 µM) in the assay on Pseudomonas aeruginosa; 32 mg/L (≈ 133 µM) against Escherichia coli; 64 mg/L (≈ 265 µM) in the assay on Bacillus. For the same compound, the MIC is 64 mg/L (≈ 265 µM) in the assay with Micrococcus luteus; 32 mg/L (≈ 133 µM) against Bacillus subtilis; 32 mg/L (≈ 133 µM) in the assay on Staphylococcus aureus [2]; 16 mg/L (≈ 66.3 µM) in the assay on Staphylococcus aureus [3]; 32 mg/L (≈ 133 µM) against Aspergillus flavus; 64 mg/L (≈ 265 µM) in the assay with Cyberlindnera jadinii. The lowest concentration to inhibit growth in the assay on Saccharomyces cerevisiae (MIC) was 32 mg/L (≈ 133 µM).
